ChEMBL document CHEMBL1165950, “Design and synthesis of new potent anticancer pyrazoles with high FLT3 kinase inhibitory selectivity” (Bioorg Med Chem, 2010)

Tests used:
Type in all cases: functional
U-251 = test: Cytotoxicity against human U251 cells assessed as cell growth at 10 uM; settings: read-out: Activity
Summary of the method: (§1)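 NCI-60 screen: cells grown in RPMI 1640 with 5% FBS and 2 mM L-glutamine, plated at 5000–40,000 cells/well according to doubling time, and preincubated 24 h at 37 °C, 5% CO2. The single 10 µM dose (DMSO stock) was added, then incubated 48 h. Cells were TCA-fixed and stained with 0.4% SRB, read at 515 nm, and growth % calculated against time-zero and control plates.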

SNB-19 = test: Cytotoxicity against human SNB19 cells assessed as cell growth at 100 nM after 48 hrs by sulforhodamine B assay; settings: SNB-19, 48 h, read-out: Activity
[1] = Cytotoxicity against human RPMI8266 cells assessed as cell growth at 1 uM after 48 hrs by sulforhodamine B assay; settings: read-out: Activity
SF-539 = test: Cytotoxicity against human SF539 cells assessed as cell growth at 0.001 uM after 48 hrs by sulforhodamine B assay; settings: SF-539, 48 h, read-out: Activity
NCI-H23 [2] = test: Cytotoxicity against human NCI-H23 cells assessed as cell growth at 10 uM; settings: read-out: Activity; summary of the method: as §1
HCT-15 = test: Growth inhibition of human HCT15 cells after 48 hrs by sulforhodamine B assay; settings: HCT-15, 48 h
Summary of the method: (§2)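 NCI 60-cell screen, five-dose mode. Cells grown in RPMI 1640 with 5% FBS and 2 mM L-glutamine and plated at 5000-40,000 cells/well according to doubling time. After 24 h preincubation, a Tz plate was TCA-fixed. Five concentrations (10-fold or 1/2 log dilutions) were applied for 48 h at 37 °C. SRB staining read at 515 nm. IC50 taken from [(Ti-Tz)/(C-Tz)]×100 = 50.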

M14 [3] = test: Cytotoxicity against human M14 cells assessed as cell growth at 0.001 uM after 48 hrs by sulforhodamine B assay; settings: M14, 48 h, read-out: Activity
A549 [4] = test: Growth inhibition of human A549 cells after 48 hrs by sulforhodamine B assay; settings: A549, 48 h
Summary of the method: (§3)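 NCI five-dose SRB assay in RPMI 1640 with 5% FBS and 2 mM L-glutamine. Cells were preincubated 24 h, then exposed 48 h at 37 °C to five concentrations (10-fold or half-log serial dilutions from DMSO stocks). TCA fixation, SRB staining, and absorbance at 515 nm followed. IC50 was taken where [(Ti−Tz)/(C−Tz)]×100 = 50, with Tz as time-zero cell density.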

NCI-H322M [5] = test: Growth inhibition of human NCI-H322M cells after 48 hrs by sulforhodamine B assay; summary of the method: as §2
A498 = test: Cytotoxicity against human A498 cells assessed as cell growth at 10 uM; settings: read-out: Activity
Summary of the method: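 Single-dose NCI-60 screen at 10 µM. Cells were grown in RPMI 1640 with 5% FBS and 2 mM L-glutamine, then treated for 48 h at 37 °C. Protein was measured by SRB staining with absorbance at 515 nm. Percentage growth was recorded, and inhibition percentage was calculated as 100 minus growth percentage.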

NCI-H322M [6] = test: Cytotoxicity against human NCI-H322M cells assessed as cell growth at 1 uM after 48 hrs by sulforhodamine B assay; settings: read-out: Activity
786-0 [7] = test: Cytotoxicity against human 786-0 cells assessed as cell growth at 100 nM after 48 hrs by sulforhodamine B assay; settings: 786-0, 48 h, read-out: Activity
Summary of the method: (§4)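 NCI-60 five-dose screen. Cells were grown in RPMI 1640 with 5% FBS and 2 mM L-glutamine, plated at 5000–40,000 cells/well and preincubated for 24 h. Time-zero plates were TCA-fixed. DMSO-solubilized drug was added at five concentrations (10-fold or ½-log serial dilutions) for 48 h at 37 °C, 5% CO2. Cells were TCA-fixed, stained with 0.4% SRB and read at 515 nm. Percent growth used time-zero, control and test absorbances.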

SF-268 [8] = test: Cytotoxicity against human SF268 cells assessed as cell growth at 0.01 uM after 48 hrs by sulforhodamine B assay; settings: SF-268, 48 h, read-out: Activity
SF-268 [9] = test: Cytotoxicity against human SF268 cells assessed as cell growth at 10 uM; settings: read-out: Activity; summary of the method: as §1
786-0 [10] = test: Cytotoxicity against human 786-0 cells assessed as cell growth at 0.001 uM after 48 hrs by sulforhodamine B assay; settings: 786-0, 48 h, read-out: Activity; summary of the method: as §4
A549 [11] = test: Cytotoxicity against human A549 cells assessed as cell growth at 0.001 uM after 48 hrs by sulforhodamine B assay; settings: A549, 48 h, read-out: Activity; summary of the method: as §4
TK-10 = test: Cytotoxicity against human TK10 cells assessed as cell growth at 100 nM after 48 hrs by sulforhodamine B assay; settings: TK-10, 48 h, read-out: Activity
SW-620 = test: Cytotoxicity against human SW620 cells assessed as cell growth at 10 uM after 48 hrs by sulforhodamine B assay; settings: SW-620, 48 h, read-out: Activity
M14 [12] = test: Cytotoxicity against human M14 cells assessed as cell growth at 10 uM; settings: read-out: Activity; summary of the method: as §1
NCI-H23 [13] = test: Cytotoxicity against human NCI-H23 cells assessed as cell growth at 1 uM after 48 hrs by sulforhodamine B assay; settings: NCI-H23, 48 h, read-out: Activity
SK-MEL-5 [14] = test: Cytotoxicity against human SK-MEL-5 cells assessed as cell growth at 10 uM; settings: read-out: Activity; summary of the method: as §1
SK-MEL-5 [15] = test: Growth inhibition of human SK-MEL-5 cells after 48 hrs by sulforhodamine B assay; settings: SK-MEL-5, 48 h; summary of the method: as §2
COLO 205 = test: Cytotoxicity against human COLO205 cells assessed as cell growth at 0.01 uM after 48 hrs by sulforhodamine B assay; settings: COLO 205, 48 h, read-out: Activity; summary of the method: as §4
OVCAR-3 = test: Cytotoxicity against human OVCAR-3 cells assessed as cell growth at 10 uM after 48 hrs by sulforhodamine B assay; settings: OVCAR-3, 48 h, read-out: Activity
HL-60(TB) = test: Cytotoxicity against human HL-60(TB) cells assessed as cell growth at 0.001 uM after 48 hrs by sulforhodamine B assay; settings: HL-60, 48 h, read-out: Activity
Summary of the method: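 NCI 60-cell panel. Cells are grown in RPMI 1640 with 5% FBS and 2 mM L-glutamine, seeded at 5000–40,000 cells/well according to doubling time, and preincubated 24 h. Time-zero plates are TCA-fixed. Compound from DMSO stock is given at five 10-fold or 1/2-log concentrations for 48 h at 37 °C, 5% CO2. Suspension cells are fixed with 80% TCA (final 16%) and SRB-stained, with absorbance at 515 nm. Percent growth is derived from Tz, control and test readings.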

MCF7 = test: Cytotoxicity against human MCF7 cells assessed as cell growth at 10 uM; settings: read-out: Activity; summary of the method: as §1
CCRF-CEM = test: Growth inhibition of human CCRF-CEM cells after 48 hrs by sulforhodamine B assay; summary of the method: as §3
[16] = read-out: LC50 (the source's name)

Cc1cc(O)cc(-c2nn(CC#N)cc2-c2ccnc(-c3ccc(Oc4ccccc4)cc3)c2)c1
growth at 10 µM (U-251): 47.5%
growth at 0.1 µM (SNB-19): 94%
growth at 1 µM [1]: -20%
growth at 0.001 µM (SF-539): 88%
growth at 10 µM (NCI-H23 [2]): 42.6%
GI50 (HCT-15): 2.14 µM
TGI (HCT-15): 5.38 µM
CC50 (HCT-15; [16]): 26.1 µM
growth at 0.001 µM (M14 [3]): 95%
GI50 (A549 [4]): 2 µM
LC50 (A549 [4]): 24.7 µM
TGI (A549 [4]): 5.07 µM
GI50 (NCI-H322M [5]): 5.68 µM
TGI (NCI-H322M [5]): 19.2 µM
CC50 (NCI-H322M [5]; [16]): 48.6 µM
growth at 10 µM (A498): 93.9%
growth at 1 µM (NCI-H322M [6]): 35%
growth at 0.1 µM (786-0 [7]): 91%
growth at 0.01 µM (SF-268 [8]): 91%
growth at 10 µM (SF-268 [9]): 71.8%
growth at 0.001 µM (786-0 [10]): 98%
growth at 0.001 µM (A549 [11]): 96%
growth at 0.1 µM (TK-10): 102%
growth at 10 µM (SW-620): -100%
growth at 10 µM (M14 [12]): 55.1%
growth at 1 µM (NCI-H23 [13]): -64%
growth at 10 µM (SK-MEL-5 [14]): 64.3%
GI50 (SK-MEL-5 [15]): 2.93 µM
TGI (SK-MEL-5 [15]): 9.9 µM
CC50 (SK-MEL-5 [15]; [16]): 31.5 µM
growth at 0.01 µM (COLO 205): 99%
growth at 10 µM (OVCAR-3): -100%
growth at 0.001 µM (HL-60(TB)): 96%
growth at 10 µM (MCF7): 18.4%
GI50 (CCRF-CEM): 2.85 µM
LC50 (CCRF-CEM): > 100 µM
TGI (CCRF-CEM): > 100 µM
